SMILES strings stand for the structures. Converted amounts (≈) assume the structure as drawn.

The subject of test [1] is Human alphaherpesvirus 1. Kind of test: Inhibitory activity against herpes simplex virus type 1 (HSV-1) KOS strain. The format is functional, organism-based. A digest of the protocol: (§1)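 Confluent E6SM cell cultures were inoculated with 100 CCID50 of virus and allowed 1 h for adsorption. Residual virus was then removed, and the cells were incubated with test compound at 400, 200, 100, ... μg/mL. Viral cytopathicity was scored once it reached completion in untreated infected controls.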

The test system of test [2] is Human alphaherpesvirus 2. Kind of test: Inhibitory activity against herpes simplex virus type 2 (HSV-2) Lyons strain. The format is functional, organism-based. A digest of the protocol: as §1
Test [3] can be described thus: Inhibitory activity against herpes simplex virus type 2 (HSV-2) 196 strain. The format is functional. The method in brief: as §1
For test [4], the system named is Human alphaherpesvirus 1. Kind of test: Inhibitory activity against herpes simplex virus type 1 (HSV-1) McIntyre strain. In kind it is functional, organism-based. A digest of the protocol: as §1
Test [5] relates to Cytomegalovirus. Kind of test: Inhibitory activity against cytomegalovirus (CMV) Davis strain. In kind it is functional, organism-based. The note with it: Human betaherpesvirus 5. The method in brief: (§2)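 HEL cell cultures, grown to confluence, received 100 CCID50 of virus. After 1 h adsorption, the inoculum was removed and the cultures were incubated with serial concentrations of compound (400, 200, 100, ... μg/mL).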

In test [6] the test system is Human immunodeficiency virus 1. Kind of test: Inhibition of human immunodeficiency virus type 1 (HIV-1) induced cytopathogenicity in CEM cells. The note with it: Human immunodeficiency virus 1, CCRF-CEM. In kind it is functional, organism-based. A digest of the protocol: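 CEM cells (~3 × 10⁵ cells/mL) were infected with 100 CCID50 of HIV-1 (IIIB)/mL and plated with dilutions of compound. After 4 days at 37 °C, giant cell formation was assessed microscopically.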

Test [7] has as its system Cytomegalovirus. Kind of test: Inhibitory activity against cytomegalovirus (CMV) AD 169 strain. In kind it is functional, organism-based. The note with it: Human betaherpesvirus 5. A digest of the protocol:
as §2

For the next test, the system named is Vaccinia virus. Kind of test: Inhibitory activity against vaccinia virus (VV). In kind it is functional, organism-based. The conditions noted are these: Orthopoxvirus vaccinia. The method in brief:
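Confluent E6SM cell cultures were inoculated with 100 CCID50 of virus and left for 1 h adsorption, then residual virus was removed. Cultures were incubated with test compound at serial concentrations (400, 200, 100, ... μg/mL). Virus-induced cytopathicity was scored once it reached completion in untreated infected control cultures.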

Test [8] has as its system Human alphaherpesvirus 2. Kind of test: Inhibitory activity against herpes simplex virus type 2 (HSV-2) G strain. In kind it is functional, organism-based. A digest of the protocol:
as §1

Test [9] in a line: Inhibitory activity against murine sarcoma virus induced transformation of murine C3H/3T3 embryo fibroblasts. The format is functional, Mus musculus. A digest of the protocol: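 Murine C3H/3T3 embryo fibroblasts were seeded at 5 × 10⁵ cells/mL. After 24 h they were infected with 80 focus-forming units of MSV for 90–120 min at 37 °C. The medium was then replaced with fresh medium containing various compound concentrations, and transformation was examined microscopically after 6 days.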

Test [10] concerns Human immunodeficiency virus 2. Kind of test: Inhibition of human immunodeficiency virus type 2 (HIV-2) induced cytopathogenicity in CEM cells. The format is functional, organism-based. The note with it: Human immunodeficiency virus 2, CCRF-CEM.
Test [11] has as its system Human alphaherpesvirus 1. Put plainly: Inhibition of herpes simplex virus type 1 (HSV-1) F strain. The format is functional, organism-based. The method in brief:
as §1

In test [12] the test system is Human immunodeficiency virus 1. Kind of test: Inhibitory activity of compound against human immunodeficiency virus type 1 (HIV-1) induced cytopathogenicity in MT-4 cells. The format is functional, organism-based. The note with it: Human immunodeficiency virus 1, MT4. A digest of the protocol: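 Human MT-4 cells (~4 × 10⁵ cells/mL) were infected with 100 CCID50 of HIV-1 (IIIB)/mL and seeded into wells containing compound dilutions. After 5 days at 37 °C, viable cells were counted by trypan blue exclusion in a blood cell counting chamber.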
(Protection from cytopathic effect is a common read-out in antiviral testing.)

Test [13] relates to Human immunodeficiency virus 2. Kind of test: Inhibitory activity against human immunodeficiency virus type 2 (HIV-2) induced cytopathogenicity in MT-4 cells. The format is functional, organism-based. The note with it: Human immunodeficiency virus 2, MT4.
Test [14] relates to Human alphaherpesvirus 2. Put plainly: Inhibitory activity against herpes simplex virus type 2 (HSV-2) 196 strain. The format is functional, organism-based. A digest of the protocol: as §1
The test system of test [15] is Human alphaherpesvirus 1. Kind of test: Inhibitory activity against herpes simplex virus type 1 thymidine kinase (HSV-1 TK-) VMW 1837 strain.
Test [16] concerns Human alphaherpesvirus 1. Kind of test: Iactivity against herpes simplex virus type 1 (HSV-1) McIntyre strain. The format is functional, organism-based. A digest of the protocol: as §1
Test [17] deals with Human alphaherpesvirus 2. Kind of test: Inhibitory activity against herpes simplex virus type 2 (HSV-2) G strain. In kind it is functional, organism-based. The method in brief: as §1
In a further test the test system is E6SM. Kind of test: Inhibitory activity against herpes simplex virus type 2 (HSV-2) Lyons strain. The format is functional, cell-based, Homo sapiens. A digest of the protocol: as §1
Test [18] relates to Human alphaherpesvirus 1. Put plainly: Inhibitory activity against herpes simplex virus type 1 (HSV-1) F strain. In kind it is functional, organism-based. A digest of the protocol: as §1

Take `Nc1nnc(N)c2c1ncn2CCOCP(=O)(O)O`: the EC50 was > 200 µg/mL in the test with Human alphaherpesvirus 1 [1]; > 200 µg/mL in the test on Human alphaherpesvirus 2 [2]; > 200 µg/mL in [3]; > 200 µg/mL in the test on Human alphaherpesvirus 1 [4]; > 50 µg/mL with Cytomegalovirus [5]; > 100 µg/mL in [6]. Further, the EC50 in the test with Cytomegalovirus [7] was > 50 µg/mL; in the test on Vaccinia virus it was > 200 µg/mL; in the test on Human alphaherpesvirus 2 [8] it was > 200 µg/mL; in test [9], 124 µg/mL (≈ 430 µM); in test [10], > 100 µg/mL; with Human alphaherpesvirus 1 [11], > 200 µg/mL.
`Nc1cc2c(ncn2CCOCP(=O)(O)O)c(O)n1`: the EC50 was 4.5 µg/mL (≈ 15.6 µM) in the test with Human alphaherpesvirus 1 [1]; 7 µg/mL (≈ 24.3 µM) in the test with Human alphaherpesvirus 2 [2]; > 20 µg/mL in [12]; 7 µg/mL (≈ 24.3 µM) in test [3]; 4 µg/mL (≈ 13.9 µM) with Human alphaherpesvirus 1 [4]; > 20 µg/mL in [13]. The EC50 with Cytomegalovirus [5] is 1.5 µg/mL (≈ 5.2 µM); in the test with Cytomegalovirus [7], 2 µg/mL (≈ 6.94 µM); with Vaccinia virus, 150 µg/mL (≈ 520 µM); in the test with Human alphaherpesvirus 2 [8], 12 µg/mL (≈ 41.6 µM); in test [9], 2.9 µg/mL (≈ 10.1 µM); in the test with Human alphaherpesvirus 1 [11] it was 7 µg/mL (≈ 24.3 µM).
With `Nc1cc(N)c2ncn(CCOCP(=O)(O)O)c2n1`, the EC50 is 300 µg/mL (≈ 1040 µM) in the test on Human alphaherpesvirus 1 [1]; 300 µg/mL (≈ 1040 µM) with Human alphaherpesvirus 2 [2]; > 400 µg/mL in test [3]; > 400 µg/mL with Human alphaherpesvirus 1 [4]; > 50 µg/mL in the test with Cytomegalovirus [5]; > 100 µg/mL in test [6]. Moreover, the EC50 in the test with Cytomegalovirus [7] is > 50 µg/mL; in the test with Vaccinia virus, > 400 µg/mL; with Human alphaherpesvirus 2 [8] it was 300 µg/mL (≈ 1040 µM); in test [9], 142 µg/mL (≈ 494 µM); in [10], > 100 µg/mL; in the test on Human alphaherpesvirus 1 [11], > 400 µg/mL.
On to `Nc1cc2c(ncn2CCOCP(=O)(O)O)c(N)n1`, for which the EC50 is 150 µg/mL (≈ 522 µM) in the test with Human alphaherpesvirus 1 [1]; 70 µg/mL (≈ 244 µM) in the test on Human alphaherpesvirus 2 [2]; 51 µg/mL (≈ 178 µM) in test [12]; 100 µg/mL (≈ 348 µM) in test [3]; 100 µg/mL (≈ 348 µM) in the test with Human alphaherpesvirus 1 [4]; 78.5 µg/mL (≈ 273 µM) in [13]. The EC50 is > 50 µg/mL with Cytomegalovirus [5]; 30 µg/mL (≈ 104 µM) in test [6]; > 50 µg/mL in the test on Cytomegalovirus [7]; 150 µg/mL (≈ 522 µM) with Vaccinia virus; 70 µg/mL (≈ 244 µM) with Human alphaherpesvirus 2 [8]; 144 µg/mL (≈ 501 µM) in [9]. Further, the EC50 in test [10] worked out at 16 µg/mL (≈ 55.7 µM); with Human alphaherpesvirus 1 [11], 70 µg/mL (≈ 244 µM).
In the case of `Nc1nc(=O)ccn1CCOCP(=O)(O)O`, the EC50 with Human alphaherpesvirus 1 [1] is > 400 µg/mL; with Human alphaherpesvirus 2 [14] it was “Not Active”; in test [12] it was > 100 µg/mL; in the test on Human alphaherpesvirus 1 [15], “Not Active”; in the test on Human alphaherpesvirus 1 [16], “Not Active”; in test [13], > 100 µg/mL. The EC50 was > 100 µg/mL in the test with Cytomegalovirus [5]; “Not Active” with Human alphaherpesvirus 2 [17]; “Not Active” in the test on E6SM; “Not Active” with Human alphaherpesvirus 1 [18]; > 100 µg/mL with Cytomegalovirus [7]; > 100 µg/mL in test [9].
In the case of `Nc1nc(S)c2c(ncn2CCOCP(=O)(O)O)n1`, the EC50 is > 100 µg/mL with Human alphaherpesvirus 1 [1]; > 100 µg/mL in [12]; > 100 µg/mL in test [13]; > 50 µg/mL in the test on Cytomegalovirus [5]; > 100 µg/mL in test [6]; > 50 µg/mL with Cytomegalovirus [7]. The EC50 was > 100 µg/mL in the test on Vaccinia virus, > 100 µg/mL with Human alphaherpesvirus 2 [8], 31 µg/mL (≈ 102 µM) in test [9] and > 100 µg/mL in test [10].
With `Nc1nc2c(ncn2CCOCP(=O)(O)O)c(=O)[nH]1` [GS-438], the EC50 was > 0.2 µg/mL in test [12], > 0.2 µg/mL in test [13], 0.0006 µg/mL (≈ 0.00207 µM) in test [9] and 0.03 µg/mL (≈ 0.104 µM) in [10].
Regarding `Nc1nc(N)c2ncn(CCOCP(=O)(O)O)c2n1` [PMEDAP], the EC50 turned out to be 2 µg/mL (≈ 6.94 µM) in the test with Human alphaherpesvirus 1 [1]; 0.07 µg/mL (≈ 0.243 µM) in the test with Human alphaherpesvirus 2 [2]; 2.67 µg/mL (≈ 9.26 µM) in [12]; 0.07 µg/mL (≈ 0.243 µM) in test [3]; 2 µg/mL (≈ 6.94 µM) with Human alphaherpesvirus 1 [4]; 10 µg/mL (≈ 34.7 µM) in the test on Cytomegalovirus [5]. Further, the EC50 came out at 10 µg/mL (≈ 34.7 µM) with Cytomegalovirus [7]; 20 µg/mL (≈ 69.4 µM) with Vaccinia virus; 0.2 µg/mL (≈ 0.694 µM) with Human alphaherpesvirus 2 [8]; 0.6 µg/mL (≈ 2.08 µM) in test [9]; 2 µg/mL (≈ 6.94 µM) in the test with Human alphaherpesvirus 1 [11].

As a reminder, the EC50 is the concentration at which the effect is half-maximal. Low readings indicate higher potency in that assay, high ones lower potency in that assay.

The values are drawn from ChEMBL document CHEMBL1132160, “Structure-antiviral activity relationship in the series of pyrimidine and purine N-[2-(2-phosphonomethoxy)ethyl] nucleotide analogues. 1. Derivatives substituted at the carbon atoms of the base” (J Med Chem, 1999).
